SMILES strings stand for the structures. In brackets after ≈: the same amount, converted by molar mass.

Broadly, the MIC is the smallest concentration in the dilution series that meets the test's criterion for growth inhibition. Lower therefore signals inhibition by little substance.

In one data set the test system is Sporothrix schenckii. The data set is described as follows: Antimicrobial activity against Sporothrix schenckii after 24 hrs. It counts as functional. The procedure, abridged: (§1)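 Broth microdilution per NCCLS guidelines in MOPS-buffered RPMI 1640. Starting inoculum was 1-5 × 10^3 cfu/mL, and plates were incubated at 35 °C. MIC was read spectrophotometrically at 492 nm after 24–48 h for yeasts and 72–96 h for mycelial fungi.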

The nature of data set [1]: Cytotoxicity against mouse L929 cells assessed as viability at 12.5 to 25 ug/ml after 24 hrs by MTT assay. Format: cell-based. The following applies: read-out: Activity. The method in brief:
(§2)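 L929 mouse fibroblasts were grown in RPMI 1640 with 10% FBS at 37 °C under 5% CO2 and seeded at 1.0 × 10^5 cells/mL. At 80% confluence the medium was switched to serum-free RPMI, and cells were exposed 24 h to 0.09–25 µg/mL in twofold steps. After PBS washes, cells got 0.5 mg/mL MTT for 4 h at 37 °C, then DMSO for 30 min at room temperature. Viability was calculated as (A570−A630) relative to untreated cells.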
(Tetrazolium assays rely on reduction of a dye to a coloured formazan, in cell work by metabolically active cells.)

For the next data set, the system named is Escherichia coli. The data set is described as follows: Antimicrobial activity against Escherichia coli after 24 hrs. Format: functional. The method in brief: (§3)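 NCCLS microdilution in Mueller Hinton broth. Strains were grown 24 h on nutrient agar at 37 °C, suspended at about 1.0–2.0 × 10^7 cells/mL (McFarland-matched) in saline with 0.05% Tween 20, then diluted 100 µL into 10 mL medium. Compounds were taken from a 1 mg/mL DMSO stock as twofold dilutions, top final 50 µg/mL. Incubation was 35 °C in a moist, dark chamber, and MIC was read spectrophotometrically at 24 h.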

Data set [2] has as its system L929. The data set can be described thus: Cytotoxicity against mouse L929 cells at 6.25 ug/ml after 24 hrs by MTT assay. Format: cell-based. The following applies: l929, 24 h. The procedure, abridged: as §2
Another data set relates to Candida albicans. The data set is described as follows: Antimicrobial activity against Candida albicans after 24 hrs. It counts as functional. The procedure, abridged: as §1
The subject of a further data set is Candida parapsilosis. The data set is described as follows: Antimicrobial activity against Candida parapsilosis ATCC 22019 after 24 hrs. Format: functional. The following applies: Lodderomyces parapsilosis, ATCC 22019, 24 h. The method in brief:
as §1

For another data set, the system named is Staphylococcus aureus. The data set is described as follows: Antimicrobial activity against Staphylococcus aureus after 24 hrs. It counts as functional. The procedure, abridged:
as §3

For a further data set, the system named is Pseudomonas aeruginosa. The data set is described as follows: Antimicrobial activity against Pseudomonas aeruginosa after 24 hrs. It counts as functional. The procedure, abridged:
as §3

Data set [3] relates to L929. The data set can be described thus: Cytotoxicity against mouse L929 cells assessed as change in cellular morphology at 12.5 to 25 ug/ml after 24 hrs […]. It counts as cell-based. The following applies: l929, 24 h. The procedure, abridged: (§4)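 L929 fibroblasts (serum-free RPMI, 37 °C, 5% CO2) were exposed to compound for 24 h, then fixed and stained with Giemsa for 30 min at 37 °C. Excess stain was washed off with PBS, plates were air-dried, and cell morphology was examined under a phase contrast microscope against untreated controls.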

For another data set, the system named is Klebsiella pneumoniae. The data set can be described thus: Antimicrobial activity against Klebsiella pneumoniae after 24 hrs. Format: functional. The procedure, abridged:
as §3

The subject of data set [4] is Trichophyton mentagrophytes. The data set is described as follows: Antimicrobial activity against Trichophyton mentagrophytes after 72 to 96 hrs.
Data set [5] deals with L929. The data set can be described thus: Cytotoxicity against mouse L929 cells assessed as change in morphology at 6.25 ug/ml after 24 hrs […]. Format: cell-based. The following applies: l929, 24 h. The procedure, abridged:
as §4

In data set [6] the test system is Aspergillus fumigatus. The data set is described as follows: Antimicrobial activity against Aspergillus fumigatus after 72 to 96 hrs.
In another data set the test system is Cryptococcus neoformans. The data set can be described thus: Antimicrobial activity against Cryptococcus neoformans after 24 hrs. It counts as functional. The method in brief:
as §1

In data set [7] the test system is Trichophyton mentagrophytes. The data set can be described thus: Antimicrobial activity against Trichophyton mentagrophytes after 24 hrs. It counts as functional.
The test system of data set [8] is Aspergillus fumigatus. The data set can be described thus: Antimicrobial activity against Aspergillus fumigatus after 24 hrs. Format: functional.

Turning to `Clc1ccc2c(c1)CN(CCN1COc3ccc(Cl)cc3C1)CO2`, the MIC with Sporothrix schenckii is 6.25 µg/mL (≈ 17.1 µM); with Escherichia coli it was over 50 µg/mL; against Candida albicans, 12.5 µg/mL (≈ 34.2 µM); against Candida parapsilosis it was 25 µg/mL (≈ 68.4 µM); against Staphylococcus aureus, 12.5 µg/mL (≈ 34.2 µM); with Pseudomonas aeruginosa, over 50 µg/mL. The MIC in the data set on Klebsiella pneumoniae was over 50 µg/mL; in data set [4] it was 3.12 µg/mL (≈ 8.54 µM); in the data set with Aspergillus fumigatus [6], 50 µg/mL (≈ 137 µM); in the data set with Cryptococcus neoformans, 12.5 µg/mL (≈ 34.2 µM). Besides, the viability at 24 h in data set [1] was over 90%. Moreover, the values for the Activity result in the data set with L929 [2], in the data set on L929 [3] and with L929 [5] were “Non-toxic”, “Toxic” and “Non-toxic”, respectively.
With `Cc1ccc2c(c1)CN(c1ccc(F)cc1)CO2`, the minimal inhibitory concentration (MIC) in [7] was 25 µg/mL (≈ 103 µM); in the data set with Sporothrix schenckii, 25 µg/mL (≈ 103 µM); in the data set on Aspergillus fumigatus [8], over 50 µg/mL; against Escherichia coli it was 50 µg/mL (≈ 206 µM); in the data set on Candida albicans it was over 50 µg/mL; in the data set on Candida parapsilosis, over 50 µg/mL. Further, the MIC against Staphylococcus aureus, in the data set with Pseudomonas aeruginosa, in the data set with Klebsiella pneumoniae and in the data set on Cryptococcus neoformans was 50 µg/mL (≈ 206 µM) throughout.
`Cc1ccc2c(c1)CN(c1ccc(Cl)cc1)CO2`: the MIC in data set [7] is 12.5 µg/mL (≈ 48.1 µM); against Sporothrix schenckii, 12.5 µg/mL (≈ 48.1 µM); with Aspergillus fumigatus [8], 25 µg/mL (≈ 96.3 µM); with Escherichia coli it was over 50 µg/mL; in the data set on Candida albicans, 50 µg/mL (≈ 193 µM); in the data set on Candida parapsilosis, 50 µg/mL (≈ 193 µM). Also, the MIC came to 25 µg/mL (≈ 96.3 µM) against Staphylococcus aureus, 50 µg/mL (≈ 193 µM) in the data set with Pseudomonas aeruginosa, 25 µg/mL (≈ 96.3 µM) in the data set on Klebsiella pneumoniae and 25 µg/mL (≈ 96.3 µM) in the data set on Cryptococcus neoformans.
